# Variants at the floor of the assay were thinned out.
# B1: tRNA (parent)
# chain: GUUCCGUUGGCGUAAUGGUAACGCGUCUCCCUCCUAAGGAGAAGACUGCGGGUUCGAGUCCCGUACGGAACG
# Variants of: B1
# Assay: yeast fitness relative to wild type (ratio to wild type); higher = fitter; tRNA-Arg(CCU), competitive growth, 37 C, YPD
# Method in brief: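 Amplicons of the tRNA-Arg(CCU) gene were sequenced, 100-nucleotide paired-end, from the start population and from each end population of a pooled yeast competition. The competition, in six parallel replicates, lasted 24 hours in YPD at 37°C. Fitness relative to wild type was calculated from changes in genotype frequencies. Genotypes had to have ≥ 100 starting reads, and estimates < 0.5 were set to 0.5.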
row,Variant,yeast fitness
1,U19C C29U A57C G68C,≤ 0.5
2,U19C C29U C34A,≤ 0.5
3,U19C C29U C61U G68C,≤ 0.5
4,U19C C30A,1.03
5,U19C C30G A40C G51A C61A,0.696
6,U19C C30G C33G U53A,≤ 0.5
7,U19C C30G G51C,≤ 0.5
8,U19C C30U G56A A69C,≤ 0.5
9,U19C C31A A36C G44A A57U,≤ 0.5
10,U19C C31A A37G G50U C62G,≤ 0.5
11,U19C C31A A69U,0.534
12,U19C C31A C66U,0.555
13,U19C C31G,0.841
14,U19C C31G C49U,0.736
15,U19C C31G C62U,0.702
16,U19C C31G C66G,≤ 0.5
17,U19C C31U,0.986
18,U19C C31U C33G G41A C55U C61A,≤ 0.5
19,U19C C31U G56A,0.954
20,U19C C31U G56A G67A,0.601
21,U19C C31U G58A,0.715
22,U19C C33A,0.636
23,U19C C33G A36U G44A,≤ 0.5
24,U19C C33U G41C,0.583

row,Variant,yeast fitness
1,U19C C34G G68A,≤ 0.5
2,U19C C34U A43U A70C,0.572
3,U19C C34U C49A G56C C62A A65C,≤ 0.5
4,U19C C34U G52A U59A,0.669
5,U19C C46A,0.978
6,U19C C46G,0.943
7,U19C C46G A69U,0.803
8,U19C C46U,1.06
9,U19C C49A,0.606
10,U19C C49A C62A,≤ 0.5
11,U19C C49U,0.999
12,U19C C55G,0.676
13,U19C C55G A65C,≤ 0.5
14,U19C C55U,0.807
15,U19C C55U C61G,0.596
16,U19C C55U U59C C61G,≤ 0.5
17,U19C C60A G68C,≤ 0.5
18,U19C C62U,0.925
19,U19C C66U A69C,0.685
20,U19C G23A A37C,≤ 0.5
21,U19C G23A A37C A65G,≤ 0.5
22,U19C G23A C24A C29U C30U G63A,≤ 0.5
23,U19C G23A C24G A40U A65U,≤ 0.5
24,U19C G23C C29G A43U G50A A65C,≤ 0.5

row,Variant,yeast fitness
1,U19C G25A A37U C62A U64C,≤ 0.5
2,U19C G25A A45G C62U,0.702
3,U19C G25A G48C C62A,≤ 0.5
4,U19C G25C,1.04
5,U19C G25C A37G,0.6
6,U19C G25C C29A G52A,≤ 0.5
7,U19C G25C G51C C60U,≤ 0.5
8,U19C G25C G58A,0.625
9,U19C G25C U54C C61G,≤ 0.5
10,U19C G38C G44C C46A G68C,≤ 0.5
11,U19C G38C G58C U64A,≤ 0.5
12,U19C G39A,0.952
13,U19C G39A G58A,0.613
14,U19C G41A,0.899
15,U19C G41C A65G,0.663
16,U19C G41C A70U,0.671
17,U19C G44C,1
18,U19C G48A,1.04
19,U19C G48A C62A U64C,0.636
20,U19C G48C A57G,0.565
21,U19C G48C A69C,1.03
22,U19C G50A A65C,0.566
23,U19C G50A C55A C62U,≤ 0.5
24,U19C G50A C61U,≤ 0.5

row,Variant,yeast fitness
1,U19C G50C,0.613
2,U19C G51A,0.681
3,U19C G51C C66U,≤ 0.5
4,U19C G52A,0.78
5,U19C G52C,0.562
6,U19C G52C U64A,≤ 0.5
7,U19C G56C,0.67
8,U19C G56C A57G G68U,≤ 0.5
9,U19C G67A,1
10,U19C G67C,0.931
11,U19C G67U,1.07
12,U19C G67U A69G,0.751
13,U19C G68A,0.878
14,U19C U26A,0.945
15,U19C U26A C46U,0.901
16,U19C U26A G67C,0.57
17,U19C U28A C55G,≤ 0.5
18,U19C U28C,0.992
19,U19C U28C G67C,0.638
20,U19C U32C A40C G41A,0.674
21,U19C U32C C60A C61A,0.731
22,U19C U32C U64A,0.501
23,U19C U32G,0.655
24,U19C U35A G38A A42G A69G A70G,≤ 0.5

row,Variant,yeast fitness
1,U19C U35C,0.81
2,U19C U47A,0.896
3,U19C U47C,0.905
4,U19C U53A,0.689
5,U19C U53C G56A,0.622
6,U19C U53C U54A,≤ 0.5
7,U19C U64A,0.898
8,U19C U64C,0.893
9,U19C U64G,0.789
10,U19G,0.975
11,U19G A20C U26C G41A C62G,≤ 0.5
12,U19G A20C U26C U28C,≤ 0.5
13,U19G A20U C27G C66U,≤ 0.5
14,U19G A20U C30U G48A,0.577
15,U19G A20U G56A,0.789
16,U19G A20U G58C,0.716
17,U19G A20U G67A,0.743
18,U19G A20U U53G,≤ 0.5
19,U19G A21C C55G U59A,≤ 0.5
20,U19G A21U C29G A37U,≤ 0.5
21,U19G A21U C33A C49A,≤ 0.5
22,U19G A21U C46U,0.809
23,U19G A36C,0.529
24,U19G A37G A57G A70U,≤ 0.5

row,Variant,yeast fitness
1,U19G A37G C66U A69U,0.691
2,U19G A40G C49A,≤ 0.5
3,U19G A42U C46U,0.569
4,U19G A43C C49U U53C C55G,≤ 0.5
5,U19G A43C U53C C55G A70U,≤ 0.5
6,U19G A43C U53C C55G C66U,≤ 0.5
7,U19G A43U A65G G68A,0.512
8,U19G A43U A70C,0.716
9,U19G A43U C61G,0.559
10,U19G A45C A70U,0.557
11,U19G A57G A70U,0.731
12,U19G A65G A70C,0.733
13,U19G A70G,0.847
14,U19G C22G A36C A57G C60A C66G,≤ 0.5
15,U19G C22G C34U,0.559
16,U19G C22U A70G,0.624
17,U19G C22U C30U C31U A40U G67A,≤ 0.5
18,U19G C22U C31U A40U,0.586
19,U19G C22U C31U A40U A65C G68A,≤ 0.5
20,U19G C22U C31U A40U A69U,0.569
21,U19G C22U C31U A40U C55G A65C,≤ 0.5
22,U19G C27G C34A A42U,≤ 0.5
23,U19G C27U A37G U47C,≤ 0.5
24,U19G C29A,0.56

row,Variant,yeast fitness
1,U19G C29A U54A,≤ 0.5
2,U19G C29U A40C,0.52
3,U19G C29U A40C A65G,≤ 0.5
4,U19G C29U A40C C60G C62A A65G,0.525
5,U19G C29U C49U,≤ 0.5
6,U19G C29U G39C A42U G67A,0.537
7,U19G C30A A43U,0.601
8,U19G C30A A45U G56A G58C A69U,≤ 0.5
9,U19G C30A A45U G58C A69U,≤ 0.5
10,U19G C30A C49U,0.602
11,U19G C30U C62G,0.603
12,U19G C31A G39C C62G G68A,≤ 0.5
13,U19G C31A U35A C55G G58C,0.519
14,U19G C33U A40C A45C,≤ 0.5
15,U19G C33U C34U,≤ 0.5
16,U19G C34U G68C,0.591
17,U19G C46A,0.932
18,U19G C46U,0.962
19,U19G C49G,0.69
20,U19G C49U A69C,≤ 0.5
21,U19G C49U C60A,≤ 0.5
22,U19G C49U C60A C66G,≤ 0.5
23,U19G C49U C62A A69G,≤ 0.5

# Reference: the RNAGym collection of RNA variant scans (doi:10.1126/science.aae0568)
